Test results published in paper PMC11607387 (Nature Communications, 2024).

Experiments:
RAW264.7 cells = assay: MTT cytotoxicity on RAW264.7 cells; type: cell-based; conditions: for cytotoxicity in RAW 264.7 cells: without laser
How it was run: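 RAW264.7 cells seeded at 5 × 10^3/well, grown 24 h, then exposed to preparations across a concentration series. After 4 h, only the laser groups were irradiated (650 nm); all cells were incubated a further 20 h, and viability was read by MTT.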

[1] = DLS size, PDI and zeta potential of nanoparticles; type: physicochemical; conditions: without dBET6
human MMP-2 = target: T1, human MMP-2 (Homo sapiens, UniProt P08253); assay: MMP-2 responsiveness; type: biochemical; conditions: human MMP-2, 4 and 24 h, 37 °C, MALDI-TOF-MS
T1 sequence (P08253 110-660): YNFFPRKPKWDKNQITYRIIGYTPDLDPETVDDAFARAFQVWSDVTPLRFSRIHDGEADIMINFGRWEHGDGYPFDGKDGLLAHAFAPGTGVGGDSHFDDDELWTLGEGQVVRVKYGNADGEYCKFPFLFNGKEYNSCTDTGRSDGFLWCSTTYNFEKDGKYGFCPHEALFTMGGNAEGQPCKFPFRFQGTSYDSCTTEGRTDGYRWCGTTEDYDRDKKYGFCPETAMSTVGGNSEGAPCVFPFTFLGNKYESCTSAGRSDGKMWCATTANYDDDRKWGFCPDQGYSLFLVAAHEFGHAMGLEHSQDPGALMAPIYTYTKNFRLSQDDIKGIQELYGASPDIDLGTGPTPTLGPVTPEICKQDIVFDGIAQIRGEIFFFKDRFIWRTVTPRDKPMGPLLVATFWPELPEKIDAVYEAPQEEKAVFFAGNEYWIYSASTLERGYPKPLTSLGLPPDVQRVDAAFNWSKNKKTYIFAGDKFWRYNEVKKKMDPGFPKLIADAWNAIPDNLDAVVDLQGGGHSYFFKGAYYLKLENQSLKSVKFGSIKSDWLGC

4T1 cells [2] = assay: Cellular uptake by flow cytometry and fluorescence microscopy; type: cell-based, murine; conditions: flow cytometry, Ce6 5 μg/mL
How it was run: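 4T1 cells (1 × 10^5/well) grown to 80% confluency, exposed to formulations in serum-free 1640 medium at equal Ce6 (5 μg/mL) for 1, 4 or 12 h, then analysed by flow cytometry (n = 3). For microscopy, cells (2 × 10^5/well) on coverslips grown 36 h to 60% confluency, treated likewise, washed with cold PBS, fixed, DAPI-stained (1 μg/ml, 5 min) and imaged.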

[3] = test system: mice bearing 4T1-Luc brain-metastatic tumor; assay: Brain accumulation in brain-metastasis model; conditions: ex vivo, 8 h post intravenous injection
How it was run: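 Brain-metastasis model: 4T1-Luc cells (5 × 10^3) implanted stereotactically into right hippocampus. After 10 days, grouped by bioluminescence intensity (n = 4). Formulations given intravenously; IVIS fluorescence imaging at 1, 2, 4 and 8 h. At 8 h, mice sacrificed; brains and major organs imaged ex vivo for fluorescence.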

[4] = test system: BALB/c nude mice bearing breast cancer; assay: Tumor retention after intra-tumoral injection; type: in vivo; conditions: 48 h post intra-tumoral injection, ex vivo
How it was run: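 Breast-tumour-bearing BALB/c nude mice received formulations intratumorally. IVIS fluorescence imaging at 5 min and 4, 8, 12, 24, 36 and 48 h post-injection. Tumours and major organs were imaged ex vivo, then fixed, dehydrated and frozen-sectioned for fluorescence imaging.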

4T1 cells [5] = assay: Wound healing assay; type: cell-based, murine; conditions: 24 h, cell motility = 1 - wound area at 24 h/wound area at 0 h
How it was run: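 4T1 monolayers in 12-well plates at 80% confluency were scratched with a 10 μL tip and washed three times with cold PBS, then treated with formulations. Laser groups were irradiated after 4 h. At 24 h, cells were fixed, stained with 0.1% crystal violet, and the scratched area imaged by inverted microscope.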

[6] = test system: BALB/c nude mice bearing primary tumors of breast cancer; assay: Biodistribution after intravenous injection; type: in vivo; conditions: 24 h post intravenous injection, ex vivo
How it was run: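 Tumour-bearing BALB/c nude mice, tumours about 200 mm3 roughly 14 days after cell injection, randomised into four groups (n = 4). Ce6-labelled formulations were given intravenously and imaged on IVIS at 1, 2, 4, 8, 12 and 24 h. At 24 h animals were sacrificed; tumours and major organs were imaged ex vivo, fluorescence semi-quantified, then fixed and frozen-sectioned for imaging.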

Molecule | influence on cell viability of RAW264.7 cells (RAW264.7 cells; dBET6 0.25 μg/mL) | size of self-assembled nanoparticles [1] | molecular mass change after incubation with MMP-2 (human MMP-2) | fluorescence signal relative to free Ce6 (cellular uptake) (4T1 cells [2]; 1 h) | fluorescence signal relative to free Ce6 (cellular uptake) (4T1 cells [2]; 4 h) | fluorescence signal relative to free Ce6 (cellular uptake) (4T1 cells [2]; 12 h) | cytotoxicity in RAW 264.7 cells (RAW264.7 cells) | brain fluorescence, fold stronger than CFPD [3] | brain fluorescence, fold stronger than CPD [3] | brain fluorescence, fold stronger than Ce6 [3] | tumor fluorescence intensity, fold stronger than CFPD [4] | cell mobility (wound healing) (4T1 cells [5]) | tumor fluorescent signal, fold higher than CFPD [6] | tumor fluorescent signal, fold higher than CPD [6]
Cc1sc2c(c1C)C(c1ccc(Cl)cc1)=N[C@@H](CC(=O)NCCCCCCCCNC(=O)COc1cccc3c1C(=O)N(C1CCC(=O)NC1=O)C3=O)c1nnc(C)n1-2 (stereo partly shown) [dBET6, reference compound] | no influence on cell viability | – | – | – | – | – | – | – | – | – | – | – | – | –
Ce6-FFRFKGPGLLAGC-PEG-DSPE [CFPD] | – | around 90 nm | no significant change in molecular mass | 5.71 fold | 3.73 fold | 3.10 fold | negligible cytotoxicity | – | – | – | – | – | – | –
Ce6-FFRFKGPLGLAGC-PEG-DSPE [CFMPD] | – | around 90 nm | distinct new peaks belonging to the post-enzymatic fragmentation | 6.53 fold | 4.13 fold | 3.64 fold | negligible cytotoxicity | 1.46 fold | 2.04 fold | 2.43 fold | 1.72 fold | 37.0% | 1.22 fold | 1.71 fold
Ce6-PEG3400-DSPE [CPD] | – | around 90 nm | – | – | – | – | negligible cytotoxicity | – | – | – | – | – | – | –
